We go through two compounds from PMC3039817 (British Journal of Cancer, 2010).

Structures are written as SMILES.

The test system of one series is RT4 cells. In words: Cell cycle distribution by flow cytometry. The format is cell-based, human. Conditions: 500 nM, 24-h exposure. In short, it runs like this: (§1)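 Cells grown in standard medium at 37 °C, 5% CO2, then exposed to 500 nM test compound or DMSO for 24 h. Harvested cells were fixed overnight in 70% ethanol at 4 °C and rehydrated in PBS pH 7.4. They were then pelleted, stained with propidium iodide/RNase in the dark at 37 °C for 30 min, and analysed by flow cytometry. Three independent experiments; ANOVA.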
A general note: A flow cytometer gives signals particle by particle.

The test system of series [1] is phospho-ERK in 94-10 cells. Put plainly: FGF2-induced and constitutive ERK phosphorylation in 94-10 cells. The format is cell-based, human. Conditions: 500 nM, pretreated 1 h, FGF2 5 ng ml–1 + heparin 10 μg ml–1, 15 min. In short, it runs like this:
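94-10 cells (FGFR1-expressing) were pretreated 1 h with or without 500 nM test compound. They were then stimulated 15 min with heparin (10 μg ml–1) with or without FGF2 (5 ng ml–1). Lysis was in RIPAE buffer (Triton X-100, EDTA, SDS, deoxycholate, glycerol, protease inhibitors in PBS), cleared at 12 700 × g, 4 °C. Protein was measured by BCA, immunoblotted for phospho-ERK, reprobed for tubulin and detected by chemiluminescence.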

Another series deals with SW780 cells. Put plainly: Cell cycle distribution by flow cytometry. The format is cell-based, human. Conditions: 500 nM, 24-h exposure. In a few lines:
as §1

A further series deals with MGH-U3 cells. Put plainly: Cell cycle distribution by flow cytometry. In kind it is cell-based, human. Conditions: 500 nM, 24-h exposure. In a few lines: as §1
A further series relates to 97-7 cells. In words: Cell cycle distribution by flow cytometry. The format is cell-based, human. Conditions: 500 nM, 24-h exposure. In short, it runs like this:
as §1

In the next series the test system is RT112 cells. Put plainly: Cell cycle distribution by flow cytometry. The format is cell-based, human. Conditions: 500 nM, 24-h exposure. In short, it runs like this:
as §1

The nature of series [2]: Toxicity in treated xenograft-bearing animals. In kind it is in vivo, Balb/c immunodeficient nude mice. Conditions: nude mice, 20 mg kg–1 per day i.p. In a few lines:
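Male Balb/c nude mice aged 6–8 weeks carried flank trocar implants of ~2 mm3 MGH-U3, SW780 or RT112 tumour fragments. At mean 32 mm3, mice were randomised into groups of eight (untreated control or treated). Dosing was 20 mg kg−1 per day i.p. on days 0–3, plus days 6–9 for MGH-U3. Tumours were measured by caliper.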

Another series addresses FGFR3 (Homo sapiens, UniProt P22607). In words: FGFR3 phosphorylation in RT112 cells. The format is cell-based. Conditions: 500 nM, 0–24 h. In a few lines: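 RT112 cells were exposed to 500 nM test compound for 0–24 h and lysed in RIPAE buffer, cleared at 12 700 × g, 4 °C. FGFR3 was immunoprecipitated with an extracellular-domain antibody. Blots were probed with anti-phosphotyrosine (4G10), then stripped (Tris pH 7.5/urea, 55 °C, 30 min) and reprobed for FGFR3. Detection was by chemiluminescence.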

Chain of FGFR3 (P22607 397-758 limits assumed): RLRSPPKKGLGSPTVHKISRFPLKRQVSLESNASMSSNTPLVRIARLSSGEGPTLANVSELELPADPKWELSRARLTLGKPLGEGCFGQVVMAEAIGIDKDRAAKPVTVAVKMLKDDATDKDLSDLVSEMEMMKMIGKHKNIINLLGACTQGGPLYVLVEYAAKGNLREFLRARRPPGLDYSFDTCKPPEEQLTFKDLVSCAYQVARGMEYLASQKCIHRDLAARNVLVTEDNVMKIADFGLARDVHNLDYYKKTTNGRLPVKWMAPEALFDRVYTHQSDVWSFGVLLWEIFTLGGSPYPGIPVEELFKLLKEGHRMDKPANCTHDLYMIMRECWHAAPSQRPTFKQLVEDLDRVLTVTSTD

In the case of `CCN(CC)CCCCNc1ncc2cc(-c3cc(OC)cc(OC)c3)c(NC(=O)NC(C)(C)C)nc2n1` [PD173074, 1-tert-butyl-3-[6-(3,5-dimethoxy-phenyl)-2-(4-diethylamino-butylamino)-pyrido[2,3-d]pyrimidin-7-yl]-urea], the cell cycle distribution entry in the series with RT4 cells is listed as “significant increase in the proportion of cells in G1”; with SW780 cells it was “no significant change in cell cycle distribution”; in the series with MGH-U3 cells, “significant increase in the proportion of cells in G1”; in the series with 97-7 cells, “significant increase in the proportion of cells in G1”; in the series with RT112 cells, “significant increase in the proportion of cells in G1”. Also, the “FGF-induced and constitutive ERK phosphorylation” value in series [1] was “block both FGF-induced and constitutive ERK phosphorylation”. In series [2], the “toxicity in treated animals” value was “No evidence of significant toxicity”. Further, on FGFR3, the “FGFR3 phosphorylation, time-course” value was “rapid and sustained inactivation of FGFR3”.

Take `CN1CCN(c2ccc3nc(-c4c(N)c5c(F)cccc5[nH]c4=O)[nH]c3c2)CC1` [TKI-258]: the cell cycle distribution entry in the series on RT4 cells is “significant increase in the proportion of cells in G1”; in the series on SW780 cells, “no significant change in cell cycle distribution”; in the series on MGH-U3 cells, “significant increase in the proportion of cells in G1”; with 97-7 cells, “significant increase in the proportion of cells in G1”; in the series on RT112 cells, “significant increase in the proportion of cells in G1”.
